According to paper PMC5604227 (Biochemistry, 2016):
Where “and” joins values, the source holds several entries; their conditions need not be identical. Equal entries are not always repeated.

Assays:
[1] = target: T1, wild-type TSase (Escherichia coli, UniProt P0A884); parameters: species or system E. coli
Method in brief: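 1H-13C HSQC of wild-type TSase with dUMP bound, U-[2H,13C,15N] ILV-methyl labelled (Ile δ1 only; Leu/Val one methyl protonated). Fraction of the covalently bound state taken from the relative intensities of its assigned resonances. Forward covalent-bond formation rate calculated from that fraction and a prior literature bond-breakage rate (H5 solvent exchange, 0.01 min−1, similar pH and temperature).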

[2] = target: C146S-dUMP complex (Escherichia coli, UniProt P0A884, C146S); type: binding, E. coli; details: 5 °C
[3] = target: T2, C146S TSase (Escherichia coli, UniProt P0A884, C146S); experiment: ITC of dUMP binding to C146S TSase; parameters: species or system E. coli
[4] = target: T1, wild-type TSase; details: ITC; cited from earlier work
[5] = system: TSase (wild-type and C146S); parameters: species or system E. coli
[6] = target: T2, C146S TSase; details: cited from earlier work
[7] = C146S relative to wild-type, 25 °C

T1 sequence (P0A884 whole entry): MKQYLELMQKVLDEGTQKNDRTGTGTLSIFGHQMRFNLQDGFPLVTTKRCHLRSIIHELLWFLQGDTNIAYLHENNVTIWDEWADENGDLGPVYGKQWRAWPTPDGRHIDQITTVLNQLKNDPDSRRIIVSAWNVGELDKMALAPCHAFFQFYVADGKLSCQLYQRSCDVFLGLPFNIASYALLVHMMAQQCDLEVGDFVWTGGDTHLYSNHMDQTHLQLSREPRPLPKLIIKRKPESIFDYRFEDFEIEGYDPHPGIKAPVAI
T2 sequence (P0A884 whole entry C146S): as the sequence (P0A884 whole entry) above, with C146S counted along it
Chain of C146S-dUMP complex (P0A884 whole entry C146S, one chain of several): as the sequence (P0A884 whole entry) above, with C146S counted along it

O=c1[nH]c(=O)n([C@H]2C[C@H](O)[C@@H](COP(=O)(O)O)O2)cc1F [5F-dUMP]
population of the minor (covalent) state relative to dUMP complex ([1]; wild-type TSase complex): significantly increased

Cc1nc2ccc(CN(C)c3ccc(C(=O)N[C@@H](CCC(=O)O)C(=O)O)s3)cc2c(=O)[nH]1 [Raltitrexed]
cooperativity ρ [2]: 1.3 ± 0.3

O=c1ccn([C@H]2C[C@H](O)[C@@H](COP(=O)(O)O)O2)c(=O)[nH]1 [dUMP]
fold weaker dUMP binding [3, 7]: 18 fold and 20 fold | ΔΔG°bind penalty for formation of the dUMP complex [3, 7]: 1.7 kcal/mol | change in TΔS° per binding event ([3]; C146S vs wild-type): ~1 kcal/mol | sum of calorimetric TΔΔS° values for both binding events ([3]; C146S vs wild-type): -1.7 kcal/mol | change in protonation state on binding (loss of proton per binding event) [4]: less than 0.1 proton | fraction of covalently bound state ([1]; wild-type dUMP complex, from resonance intensities): 19% and ~20% | total TΔΔS°conf associated with binding both dUMP molecules ([5]; scaled to probes in the dimer, C146S vs wild-type): -2.08 ± 0.18 kcal/mol | ΔS°conf opposing binding of each dUMP molecule ([5]; wild-type TSase): ~1 kcal/mol | fold weaker KD of C146S for dUMP than wild-type [6]: ~2 fold
